The values below come from ChEMBL document CHEMBL1938232 (Bioorg Med Chem, 2012).

Data set [1] deals with ALK tyrosine kinase receptor (Homo sapiens, UniProt Q9UM73).
Data set [2] concerns the target Vascular endothelial growth factor receptor 2 (Homo sapiens, UniProt P35968). Put plainly: Inhibition of KDR using Bio-Gastrintide as substrate by TR-FRET assay in presence of 50 uM of ATP.
The target in data set [3] is Mast/stem cell growth factor receptor Kit (Homo sapiens, UniProt P10721). Put plainly: Inhibition of KIT using Bio-HER2tide as substrate by TR-FRET assay in presence of 50 uM of ATP.
In data set [4] the target is Hepatocyte growth factor receptor (Homo sapiens, UniProt P08581). Put plainly: Inhibition of MET using Bio-HER2tide as substrate by TR-FRET assay in presence of 50 uM of ATP. (In general: TR-FRET usually uses a lanthanide donor and a delayed reading to cut background.)
Data set [5] concerns KARPAS-299. Nature of the data set: Antiproliferative activity against human KARPAS299 cells after 96 hrs by cell counting assay. The class given is functional, cell-based. The settings on record: KARPAS-299, 96 h. A digest of the protocol:
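KARPAS-299 cells exposed to a range of compound concentrations for 96 h. Growth inhibition read by Cell Counting Kit-8.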

Data set [6] in a line: Clearance in human liver microsomes assessed as per mg of protein after 30 mins by LC/MS analysis. In kind it is ADME, Microsome. Conditions: read-out: CLH. A digest of the protocol:
(§1)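 1 µM compound incubated at 37 °C for 30 min with liver microsomes (0.5 mg protein/mL) in 50 mM phosphate buffer pH 7.4 with 1 mM NADPH. Reaction stopped with threefold volume of acetonitrile and centrifuged. Remaining compound in supernatant quantified by LC/MS.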
In general terms: Liver microsomes are vesicles of endoplasmic reticulum, rich in cytochrome P450 enzymes.

The nature of data set [7]: Clearance in mouse liver microsomes assessed as per mg of protein after 30 mins by LC/MS analysis. In kind it is ADME, Microsome. The settings on record: read-out: CLH. A digest of the protocol: as §1
Data set [8] deals with KARPAS-299. Nature of the data set: Antitumor activity against human KARPAS299 cells expressing NPM-ALK xenografted mouse model assessed as tumor growth inhibition at 20 mg/kg, po. The class given is functional. The settings on record: read-out: GI. On the technique in general: A xenograft is tissue or cells of one species grown in another, often human tumour cells in immunodeficient mice.

Data set [9] deals with NCI-H2228. Nature of the data set: Antitumor activity against human NCI-H2228 cells expressing EML4-ALK xenografted mouse model assessed as tumor growth inhibition at 20 mg/kg, po. In kind it is functional. The settings on record: read-out: GI.
The nature of data set [10]: Oral bioavailability in Sprague-Dawley rat at 1 mg/kg. In kind it is ADME, organism-based. The settings on record: in vivo. A digest of the protocol:
(§2)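 Sprague–Dawley rats, n = 3 per group, dosed po or iv at 1 mg/kg in 10% N,N-dimethylacetamide, 20% HP-β-CD and 0.02 M HCl in water. Heparinized blood taken at 0.08–72 h after iv and 0.50–72 h after po. Plasma analysed by LC–MS/MS.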

A short description of data set [11]: Oral bioavailability in cynomolgus monkey at 0.5 mg/kg. The class given is ADME, organism-based, Macaca fascicularis. The settings on record: in vivo. In a few lines:
(§3)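 Fasted cynomolgus monkeys, n = 2 per group, dosed po or iv at 0.5 mg/kg in 10% DMSO, 20% HP-β-CD and 0.02 M HCl in water. Heparinized blood sampled at 0.08–48 h after iv and 0.50–48 h after po. Plasma quantified by LC–MS/MS.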

Data set [12] in a line: AUC in Sprague-Dawley rat at 1 mg/kg, po. Conditions: plasma. The class given is ADME, organism-based. Further details: dose 1 mg/kg, route oral. In a few lines:
as §2

A short description of data set [13]: AUC in cynomolgus monkey at 0.5 mg/kg, po. Also noted: dose 0.5 mg/kg, route oral. The class given is ADME, organism-based, Macaca fascicularis. The settings on record: plasma. A digest of the protocol: as §3
Data set [14] in a line: Cmax in Sprague-Dawley rat at 1 mg/kg, po. In kind it is ADME, organism-based. The settings on record: in vivo. Also noted: dose 1 mg/kg, route oral. In a few lines: as §2
A short description of data set [15]: Cmax in cynomolgus monkey at 0.5 mg/kg, po. In kind it is ADME, organism-based, Macaca fascicularis. Further details: dose 0.5 mg/kg, route oral. Conditions: in vivo. In a few lines:
as §3

Data set [16] can be described thus: Half life in Sprague-Dawley rat at 1 mg/kg, po. The class given is ADME, organism-based. Also noted: dose 1 mg/kg, route oral. The settings on record: in vivo. A digest of the protocol:
as §2

Data set [17] in a line: Total clearance in Sprague-Dawley rat at 1 mg/kg, iv. The class given is ADME, organism-based. Further details: dose 1 mg/kg, route intravenous. The settings on record: in vivo. In a few lines: as §2
A short description of data set [18]: Total clearance in cynomolgus monkey at 0.5 mg/kg, iv. The class given is ADME, organism-based, Macaca fascicularis. Further details: dose 0.5 mg/kg, route intravenous. The settings on record: in vivo. In a few lines:
as §3

Data set [19] in a line: Volume of distribution at steady state in Sprague-Dawley rat at 1 mg/kg, iv. Further details: dose 1 mg/kg, route intravenous. Conditions: in vivo, read-out: Vdss. The class given is ADME, organism-based. In a few lines:
as §2

Data set [20] in a line: Volume of distribution at steady state in cynomolgus monkey at 0.5 mg/kg, iv. In kind it is ADME, organism-based, Macaca fascicularis. Further details: dose 0.5 mg/kg, route intravenous. The settings on record: in vivo, read-out: Vdss. In a few lines: as §3
Data set [21] is described as follows: Half life in Sprague-Dawley rat at 1 mg/kg, iv. In kind it is ADME, organism-based. Further details: dose 1 mg/kg, route intravenous. Conditions: in vivo. A digest of the protocol:
as §2

Data set [22] in a line: in vivo. The settings on record: cynomolgus monkey, po, 0.5 mg/kg.
Data set [23] in a line: in vivo. The settings on record: cynomolgus monkey, iv, 0.5 mg/kg.
In data set [24] the test system is Mus musculus. Put plainly: Toxicity in human NCI-H2228 cells expressing EML4-ALK xenografted mouse model assessed as body weight loss at 20 mg/kg, po. The settings on record: in vivo.

Molecules are shown by their SMILES. Where only a bound is given, the exact number is not on record here.

In general, IC50 refers to the concentration at which inhibition is half-maximal. Usually bioavailability stands for dose-corrected exposure relative to a reference, in per cent. By AUC is commonly meant the area under the concentration-time curve, a measure of exposure. As usually defined, the Cmax is the highest concentration seen after dosing. As a reminder, the half-life is the time needed for the level to fall by half in the phase considered. The clearance is a measure of how efficiently the substance is removed, as volume per time.

Sequence of Hepatocyte growth factor receptor (P08581 whole entry): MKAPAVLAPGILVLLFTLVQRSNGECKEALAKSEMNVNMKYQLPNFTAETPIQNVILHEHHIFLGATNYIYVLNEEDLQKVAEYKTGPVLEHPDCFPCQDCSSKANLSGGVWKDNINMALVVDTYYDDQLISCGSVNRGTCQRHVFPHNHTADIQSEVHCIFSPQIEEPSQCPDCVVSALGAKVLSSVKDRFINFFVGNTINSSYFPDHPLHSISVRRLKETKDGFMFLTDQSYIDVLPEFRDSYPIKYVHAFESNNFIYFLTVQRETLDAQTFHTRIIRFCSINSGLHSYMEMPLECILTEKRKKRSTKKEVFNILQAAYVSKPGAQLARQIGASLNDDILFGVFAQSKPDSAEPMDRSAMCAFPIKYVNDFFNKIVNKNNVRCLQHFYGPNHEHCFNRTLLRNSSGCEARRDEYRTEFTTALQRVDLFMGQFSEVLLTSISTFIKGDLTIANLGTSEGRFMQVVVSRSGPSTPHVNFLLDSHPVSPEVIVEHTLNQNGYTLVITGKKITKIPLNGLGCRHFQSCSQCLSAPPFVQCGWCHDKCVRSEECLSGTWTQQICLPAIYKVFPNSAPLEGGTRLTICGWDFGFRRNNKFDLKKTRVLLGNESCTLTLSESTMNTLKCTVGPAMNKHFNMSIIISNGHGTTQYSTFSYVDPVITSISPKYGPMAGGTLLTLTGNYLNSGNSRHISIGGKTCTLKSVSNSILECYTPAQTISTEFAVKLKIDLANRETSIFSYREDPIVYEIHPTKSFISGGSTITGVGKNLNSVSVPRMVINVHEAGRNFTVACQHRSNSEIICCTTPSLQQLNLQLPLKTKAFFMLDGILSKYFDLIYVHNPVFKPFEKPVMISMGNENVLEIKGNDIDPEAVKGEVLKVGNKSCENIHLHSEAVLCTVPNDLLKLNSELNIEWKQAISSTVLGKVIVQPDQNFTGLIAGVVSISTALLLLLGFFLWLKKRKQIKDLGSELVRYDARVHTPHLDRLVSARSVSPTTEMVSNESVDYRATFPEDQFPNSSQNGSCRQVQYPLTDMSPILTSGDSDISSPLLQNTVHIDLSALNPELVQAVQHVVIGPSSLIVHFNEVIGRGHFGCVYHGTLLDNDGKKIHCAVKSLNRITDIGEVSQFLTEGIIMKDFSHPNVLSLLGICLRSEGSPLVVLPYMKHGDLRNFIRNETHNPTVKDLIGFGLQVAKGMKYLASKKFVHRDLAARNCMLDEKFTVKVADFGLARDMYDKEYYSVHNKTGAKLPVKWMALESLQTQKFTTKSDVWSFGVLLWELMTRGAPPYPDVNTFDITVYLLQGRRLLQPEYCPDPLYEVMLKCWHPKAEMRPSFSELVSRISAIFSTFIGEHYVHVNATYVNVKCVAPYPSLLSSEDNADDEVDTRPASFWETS
Sequence of Mast/stem cell growth factor receptor Kit (P10721 whole entry): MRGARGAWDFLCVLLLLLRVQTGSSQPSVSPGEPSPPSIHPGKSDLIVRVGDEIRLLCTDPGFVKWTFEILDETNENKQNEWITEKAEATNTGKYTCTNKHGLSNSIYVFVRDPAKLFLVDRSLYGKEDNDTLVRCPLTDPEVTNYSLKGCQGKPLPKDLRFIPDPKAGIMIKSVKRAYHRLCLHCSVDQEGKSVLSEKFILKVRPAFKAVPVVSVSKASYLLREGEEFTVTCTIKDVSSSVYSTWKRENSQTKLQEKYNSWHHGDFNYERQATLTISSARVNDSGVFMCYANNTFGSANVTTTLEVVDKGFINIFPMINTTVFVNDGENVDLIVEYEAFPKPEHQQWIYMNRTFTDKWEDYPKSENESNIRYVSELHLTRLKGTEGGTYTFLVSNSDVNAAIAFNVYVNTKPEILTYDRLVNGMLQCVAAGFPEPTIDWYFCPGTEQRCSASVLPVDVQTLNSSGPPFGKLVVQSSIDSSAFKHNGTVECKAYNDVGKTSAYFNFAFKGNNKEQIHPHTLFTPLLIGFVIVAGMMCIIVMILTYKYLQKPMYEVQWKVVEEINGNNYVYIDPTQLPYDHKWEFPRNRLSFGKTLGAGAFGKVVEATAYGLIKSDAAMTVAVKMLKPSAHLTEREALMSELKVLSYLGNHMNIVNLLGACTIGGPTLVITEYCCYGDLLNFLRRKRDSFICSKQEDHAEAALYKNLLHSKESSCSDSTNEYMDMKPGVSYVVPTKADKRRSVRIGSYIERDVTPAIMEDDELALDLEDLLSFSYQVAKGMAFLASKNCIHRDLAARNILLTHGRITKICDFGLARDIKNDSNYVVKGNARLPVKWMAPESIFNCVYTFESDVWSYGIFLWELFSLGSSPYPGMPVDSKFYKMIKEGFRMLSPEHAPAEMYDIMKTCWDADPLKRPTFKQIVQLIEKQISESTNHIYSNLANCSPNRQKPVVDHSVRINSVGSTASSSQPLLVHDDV
Sequence of Vascular endothelial growth factor receptor 2 (P35968 whole entry): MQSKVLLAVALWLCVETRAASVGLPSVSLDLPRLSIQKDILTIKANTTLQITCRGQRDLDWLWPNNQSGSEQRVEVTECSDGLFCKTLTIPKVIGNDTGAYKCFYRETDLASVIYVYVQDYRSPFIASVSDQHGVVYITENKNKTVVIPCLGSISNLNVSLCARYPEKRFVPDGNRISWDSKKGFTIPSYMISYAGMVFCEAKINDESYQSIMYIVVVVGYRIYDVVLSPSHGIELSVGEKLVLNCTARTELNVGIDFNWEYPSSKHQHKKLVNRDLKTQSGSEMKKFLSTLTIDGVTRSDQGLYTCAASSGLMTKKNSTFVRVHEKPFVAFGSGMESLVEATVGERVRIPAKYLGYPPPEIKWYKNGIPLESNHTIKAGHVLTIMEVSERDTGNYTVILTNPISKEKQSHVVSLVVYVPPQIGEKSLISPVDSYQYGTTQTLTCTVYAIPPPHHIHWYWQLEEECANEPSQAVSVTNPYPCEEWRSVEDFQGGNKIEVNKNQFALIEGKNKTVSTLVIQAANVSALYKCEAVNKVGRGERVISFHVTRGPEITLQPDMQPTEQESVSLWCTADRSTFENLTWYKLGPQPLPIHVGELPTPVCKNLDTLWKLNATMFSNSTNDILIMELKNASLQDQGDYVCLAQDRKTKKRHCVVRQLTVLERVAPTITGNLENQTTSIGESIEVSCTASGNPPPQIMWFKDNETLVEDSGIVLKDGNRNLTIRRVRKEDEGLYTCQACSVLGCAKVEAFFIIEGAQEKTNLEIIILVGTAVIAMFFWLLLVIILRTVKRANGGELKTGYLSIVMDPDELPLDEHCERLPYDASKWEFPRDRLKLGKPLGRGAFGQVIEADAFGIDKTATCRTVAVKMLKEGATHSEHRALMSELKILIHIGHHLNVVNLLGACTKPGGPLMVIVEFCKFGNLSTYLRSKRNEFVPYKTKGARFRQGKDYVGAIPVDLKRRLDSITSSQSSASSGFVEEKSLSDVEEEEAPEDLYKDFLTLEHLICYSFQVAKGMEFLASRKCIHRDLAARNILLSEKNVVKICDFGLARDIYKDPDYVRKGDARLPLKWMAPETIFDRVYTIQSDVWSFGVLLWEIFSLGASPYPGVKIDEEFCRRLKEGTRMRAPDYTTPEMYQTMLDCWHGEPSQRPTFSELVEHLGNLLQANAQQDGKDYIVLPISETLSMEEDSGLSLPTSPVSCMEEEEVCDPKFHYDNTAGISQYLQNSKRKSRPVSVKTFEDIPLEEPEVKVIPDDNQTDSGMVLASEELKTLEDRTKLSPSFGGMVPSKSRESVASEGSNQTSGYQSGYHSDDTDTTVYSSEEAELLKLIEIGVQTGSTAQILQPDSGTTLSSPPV

With `CC1(C)c2ccc(N3CCN(C4CC4)CC3)cc2C(=O)c2c1[nH]c1cc(C#N)ccc21`, the IC50 in [1] is 233 nM; in [2], above 5000 nM; in [3], above 5 µM; in [4] it was above 5 µM; in data set [5] it was 238 nM. The microsomal CLint in data set [6] is 16.4 µL/min/mg; in data set [7] it was 24.9 µL/min/mg.

`CC1(C)c2cc(N3CCC(N4CCOCC4)CC3)ccc2C(=O)c2c1[nH]c1cc(C#N)ccc21`: the IC50 in [1] was 16 nM; in data set [2], 759 nM; in data set [3], 2.99 µM; in [4], above 5 µM; in [5], 26.5 nM. Further, the microsomal CLint in data set [6] was 106 µL/min/mg; in [7], 72 µL/min/mg.

`CCc1cc2c(cc1N1CCN(C3COC3)CC1)C(C)(C)c1[nH]c3cc(C#N)ccc3c1C2=O`: the IC50 was above 5000 nM in data set [2], above 5 µM in data set [3] and above 5 µM in data set [4].

Regarding `CC1(C)c2ccc(N3CCN(C4COC4)CC3)cc2C(=O)c2c1[nH]c1cc(C#N)ccc21`, the IC50 was above 5000 nM in [2], above 5 µM in [3], above 5 µM in [4] and 151 nM in data set [5]. Further, the microsomal CLint came out at 14.2 µL/min/mg in data set [6] and 20.6 µL/min/mg in data set [7].

With `CCc1cc2c(cc1N1CCN(C3CC3)CC1)C(C)(C)c1[nH]c3cc(C#N)ccc3c1C2=O`, the IC50 was 5.2 nM in data set [1]; 4210 nM in [2]; above 5 µM in data set [3]; above 5 µM in data set [4]; 45.8 nM in [5]. The microsomal CLint was 22.1 µL/min/mg in data set [6] and 3.3 µL/min/mg in [7].

For the molecule `CC1(C)c2ccc(C3CCN(C4CC4)CC3)cc2C(=O)c2c1[nH]c1cc(C#N)ccc21`, the IC50 in data set [1] is 44 nM; in data set [2] it was 882 nM; in data set [3] it was above 5 µM; in data set [4], above 5 µM; in data set [5], 121 nM. Besides, the microsomal CLint is 59.1 µL/min/mg in data set [6] and 20 µL/min/mg in [7].

Turning to `Cc1cc2c(cc1N1CCC(N3CCOCC3)CC1)C(C)(C)c1[nH]c3cc(C#N)ccc3c1C2=O`, the half-maximal inhibitory concentration (IC50) was 186 nM in [2], 1.06 µM in data set [3], above 5 µM in [4] and 4.8 nM in [5]. Besides, the microsomal CLint was 23 µL/min/mg in data set [6] and 15.8 µL/min/mg in [7].

Turning to `CCCc1cc2c(cc1N1CCC(N3CCOCC3)CC1)C(C)(C)c1[nH]c3cc(C#N)ccc3c1C2=O`, the half-maximal inhibitory concentration (IC50) in data set [1] is 1.1 nM; in data set [2] it was above 5000 nM; in data set [3], above 5 µM; in data set [4] it was above 5 µM; in data set [5] it was 26.1 nM. Moreover, the microsomal CLint in [6] worked out at 17.1 µL/min/mg; in data set [7], 58.5 µL/min/mg.

With `CCc1cc2c(cc1N1CCC(N3CCOCC3)CC1)C(C)(C)c1[nH]c3cc(C#N)ccc3c1C2=O` [ALECTINIB], the IC50 is above 5 µM in data set [3], above 5 µM in data set [4] and 3 nM in data set [5]. The microsomal CLint was determined as 17.7 µL/min/mg in data set [6] and 8.7 µL/min/mg in data set [7]. The inhibition in vivo at 20 mg/kg in data set [8] is 119%; in [9], 168%. The bioavailability in data set [10] is 65.2%; in data set [11], 50.4%. The AUC in [12] was 1400 ng·h/mL; in data set [13], 696 ng·h/mL. In addition, the peak concentration (Cmax) was 60.8 ng/mL in data set [14] and 55.8 ng/mL in data set [15]. For the same molecule, the half-life in data set [16] was 756 min; in [21] it was 1070 min; in data set [22], 503 min; in data set [23], 624 min. In addition, the clearance in data set [17] was found to be 7.79 mL/min/kg; in data set [18] it was 6.04 mL/min/kg. For the same molecule, the Vd turned out to be 9.33 L/kg in data set [19] and 5.28 L/kg in data set [20]. Further, the Activity entry in data set [24] was “Non-toxic”.

With `CCc1cc2c(cc1N1CCN(C3CCC3)CC1)C(C)(C)c1[nH]c3cc(C#N)ccc3c1C2=O`, the IC50 in data set [1] is 2.4 nM; in data set [2], 3120 nM; in data set [3], above 5 µM; in data set [4], above 5 µM; in data set [5], 22.4 nM. Further, the values for the microsomal CLint in data set [6] and in [7] were 15.6 µL/min/mg and 4.4 µL/min/mg, respectively.

With `CC1(C)c2ccc(C3CCN(C4COC4)CC3)cc2C(=O)c2c1[nH]c1cc(C#N)ccc21`, the 50% inhibitory concentration (IC50) in data set [1] is 67 nM; in data set [2], 2520 nM; in [3], above 5 µM; in [4], above 5 µM; in [5], 86.9 nM. The microsomal CLint in data set [6] and in data set [7] was 38.6 µL/min/mg each time.
